Key:
[1] = species: Rattus norvegicus; test: Concentration required to cause 50% inhibition of spontaneous activity in rat portal vein; format: functional; details: for IC50: Rattus norvegicus
[2] = species: Rattus norvegicus; test: Concentration required to cause 15% increase in [86Rb+] efflux from rat portal vein.; format: functional
In short: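 Rat portal vein, opened lengthwise, tension 500 mg, equilibrated 30 min in HEPES-buffered PSS (95% O2/5% CO2, 32 °C, pH 7.4), then loaded 80 min with 86RbCl (5 µCi/mL). Perfusate collected every 2 min; rate constant k from released vs. remaining tissue activity. Drug effect = peak k during application vs. basal k (6–10 min prior), as Δk %; n = 4–6.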

[3] = Ionisation constant (pKa2) due to […]; format: physicochemical; details: read-out: pKa2
[4] = Ionisation constant (pKa1) due to protonation of the pyridyl ring; format: physicochemical; details: read-out: pKa1
[5] = Ionisation constant (pKa2)

SMILES | IC50 [1] | pEC15 [2] | Log IC50 [1] | pKa [3] | pKa [4] | pKa2 [5]
CC(C)(C)CCN/C(=C\[N+](=O)[O-])Nc1cccnc1 | 2000 nM | 3.5 |  |  |  | 
CC(/N=C(/NC#N)Nc1cccnc1)C(C)(C)C (single isomer, unassigned) |  |  | -5.2 |  |  | 
C[C@H](N/C(=N/c1ccncc1)NC#N)C(C)(C)C | 776 nM | 4.4 |  |  |  | 
CC(N/C(=C\[N+](=O)[O-])Nc1cccc(C#N)c1)C(C)(C)C (centres undefined) | 316 nM | 4 |  | 8.88 |  | 
CC(C)N/C(=C\[N+](=O)[O-])Nc1cccnc1 | 31600 nM | <3.5 |  |  |  | 
CCC(C)N1CCN=C1Nc1cccnc1 (centres undefined) | 100000 nM | <3 |  |  |  | 
CC(C)(C)C(CO)/N=C(/S)Nc1cccnc1 (centres undefined) | 3160 nM | <3.5 |  |  |  | 
CC(C)(C)CNC(=O)Nc1cccnc1 | 2000 nM | 4 |  | > 14 | 3.74 | 
CC(N/C(=C\[N+](=O)[O-])Nc1cccnc1)C(C)(C)C (single isomer, unassigned) |  | 5.8 | -8 |  |  | 
CC(C)(C)/N=C(\Cc1cccnc1)NC#N | 5010 nM | 3.5 |  | > 14 | 2.71 | 
CC(/N=C(/NC#N)Nc1cccnc1)C(C)(C)C (centres undefined) |  | 6.3 |  | 12 | 2.7 | 
CC(C)(C)CN/C(=C\[N+](=O)[O-])NCc1cccnc1 | 20000 nM | <3.5 |  |  |  | 
CC(/N=C(/S)Nc1cccnc1)C(C)(C)C (centres undefined) | 50.1 nM | 5.7 |  | 13.2 | 2.97 | 
CC(C)(C)/N=C(/NC#N)Nc1cccnc1 | 12.6 nM | 6.1 |  |  |  | 
CC(C)(C)C1CN=C(Nc2cccnc2)N1 (centres undefined) | 3160 nM |  |  | 8.1 | 2.03 | 
COc1cncc(N/C(=C/[N+](=O)[O-])N[C@@H](C)C(C)(C)C)c1 | 15.8 nM | 6.5 |  | 6.5 | 1.86 | 
CC(C)(C)C/N=C(/NC#N)Nc1cccnc1 | 100 nM | 5.5 |  | 11.8 | 2.83 | 
CC(C)(C)CN/C(=C\[N+](=O)[O-])Nc1ccncc1 | 10000 nM | <3.5 |  |  |  | 
CC1(C)CSC(Nc2cccnc2)=N1 | 31600 nM |  |  |  |  | 

SMILES | IC50 [1] | pEC15 [2] | Log IC50 [1] | pKa [3] | pKa [4] | pKa2 [5]
CC(C)(C)CNC(=O)Nc1ccncc1.Cl | 3160 nM | 3.3 |  | > 14 | 5.46 | 
CC(C)(C)C/C(=N/c1cccnc1)NC#N |  | 4.3 |  | 11.3 | 2.23 | 
CC(N/C(=N\C#N)Nc1ccncc1)C(C)(C)C (centres undefined) [PINACIDIL ANHYDROUS] | 63.1 nM | 5.7 |  | 11.3 | 4.81 | 
CC(N/C(=C\[N+](=O)[O-])Nc1ccncc1)C(C)(C)C (centres undefined) | 1000 nM | 3.3 |  |  |  | 
C[C@@H](N/C(=N/c1ccncc1)NC#N)C(C)(C)C | 33.9 nM | 5.9 |  |  |  | 
CC(C)(C)C/N=C(/S)Nc1cccnc1 | 200 nM | 5 |  | 13.1 | 3.08 | 
CC1(C)CN=C(Nc2cccnc2)N1 | > 10000 nM |  |  | 8.2 |  | 
CCC(C)(C)/N=C(/S)Nc1cccnc1 | 200 nM | 5.2 |  |  |  | 
CC(C)(C)CN/C(=C\[N+](=O)[O-])Nc1cccnc1 | 1000 nM | 4 |  |  |  | 8.86
COc1cncc(N/C(=C/[N+](=O)[O-])N[C@H](C)C(C)(C)C)c1 | 1580 nM | 4 |  |  |  | 
CC(C)(C)c1csc(Nc2cccnc2)n1 | 1000 nM |  |  |  | 3.57 | 
CC(N/C(=C\[N+](=O)[O-])Nc1cccnc1)C(C)(C)C (centres undefined) | 31.6 nM | 5.5 |  | 9.03 | 2.28 | 
C[C@@H](N/C(=C\[N+](=O)[O-])Nc1cccnc1)C(C)(C)C |  | 3.8 | -6 |  |  | 
O=[N+]([O-])/C=C(/Nc1cccnc1)NC1CCCCC1 | 3160 nM | 3.5 |  |  |  | 
C[C@@H](/N=C(/S)Nc1ccncc1)C(C)(C)C.Cl |  | 4 |  |  |  | 
CCC(C)(C)/N=C(\NC#N)Nc1cccnc1 | 2 nM | 7.4 |  | 12.2 | 2.61 | 
CC(C)(C)C1CSC(Nc2cccnc2)=N1 (centres undefined) | 20000 nM |  |  |  | 3.89 | 
C[C@H](/N=C(/S)Nc1ccncc1)C(C)(C)C.Cl | 316 nM | 4 |  | 13 | 4.89 | 
C[C@@H](/N=C(/NC#N)Nc1cccnc1)C(C)(C)C |  |  | -7 |  |  | 
